Experimental data: publication PMC3086571 (Organometallics, 2011)

How the values were obtained:
[1] = tested on: CH1 cells (ovarian carcinoma); experiment: MTT cytotoxicity assay, CH1; assay type: cell-based, human; conditions: for capacity of inhibiting tumor cell proliferation in vitro: CH1 ovarian cancer cells; for IC50: Homo sapiens, CH1, 96 h, read-out: IC50 CH1
How it was run: (§1)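 Adherent monolayers grown in supplemented MEM with 10% heat-inactivated FBS at 37 °C, 5% CO2. Cells were trypsinised and seeded at 4 × 10^3 (A549), 1.5 × 10^3 (CH1) or 2.5 × 10^3 (SW480) per well, then left 24 h. Compound dilutions in complete medium were applied for 96 h. MTT was added for 4 h and formazan dissolved in DMSO; OD read at 550/690 nm versus untreated controls. IC50 was interpolated from the curves; ≥3 independent experiments, triplicates.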

[2] = Aqueous stability; assay type: physicochemical; conditions: for Stability (amount of aqua complex in the solution), 1H NMR: D2O, after 18 or 24 h incubation (NMR: 18 h)
How it was run: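 Test compound (1−2 mg/mL) dissolved in D2O; 1H NMR spectra recorded immediately after dissolution and again after 18 h to follow chlorido-to-aqua exchange.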

[3] = Aqueous stability; assay type: physicochemical; conditions: water, 25 °C, after 18 or 24 h incubation
[4] = tested on: rat skeletal myoblasts; conditions: in vitro, preliminary; cited from earlier work
[5] = tested on: topoisomerase II; conditions: electrophoretic assay with plasmid DNA; cited from earlier work
[6] = tested on: A549 cells (nonsmall cell lung carcinoma); experiment: MTT cytotoxicity assay, A549; assay type: cell-based; conditions: Homo sapiens, A549, 96 h, read-out: IC50 A549
How it was run: as §1

[7] = tested on: SW480 cells (colon carcinoma); experiment: MTT cytotoxicity assay, SW480; assay type: cell-based; conditions: Homo sapiens, SW480, 96 h, read-out: IC50 SW480
How it was run: as §1

| Stability (amount of aqua complex in the solution), 1H NMR [2] [%] | free ligand from decomposition of the aqua species ([2]; aqueous solution, over 24 h) | Stability (amount of aqua complex in the solution), CZE-ICP-MS [3] [%] | Compound | capacity of inhibiting tumor cell proliferation in vitro [1] | sensitivity of CH1 cells relative to SW480 cells ([1]; ratio of IC50 SW480 / CH1) | cytotoxic activity in rat skeletal myoblasts [4] | topoisomerase II inhibition [5] | IC50 [6] [µM] | IC50 [1] [µM] | IC50 [7] [µM] |
| --- | --- | --- | --- | --- | --- | --- | --- | --- | --- | --- |
| 45 | more than 40% | 56 | CC1COc2c(N3CCN(C)CC3)c(F)cc3c(=O)c(C(=O)[O-])cn1c23.Cc1ccc(C(C)C)cc1.[Cl-].[Ru+2] (centres unmarked) [Compound 1, chlorido(η^6-p-cymene)(ofloxacinato-κ^2O,O)ruthenium(II)] | moderate | about 10 times | no significant activity | very little topoisomerase II inhibition |  |  |  |
| 90 |  | 87 | Chlorido(η^6-p-cymene)(cinoxacinato-κ^2O,O)ruthenium(II) [Compound 3] | inactive |  |  |  |  |  |  |
| 94 |  | 93 | Chlorido(η^6-p-cymene)(nalidixicato-κ^2O,O)ruthenium(II) [Compound 2] | inactive |  |  |  |  |  |  |

More lines, now with the values behind:

| Compound | Stability (amount of aqua complex in the solution), 1H NMR [2] [%] | free ligand from decomposition of the aqua species ([2]; aqueous solution, over 24 h) | Stability (amount of aqua complex in the solution), CZE-ICP-MS [3] [%] | capacity of inhibiting tumor cell proliferation in vitro [1] | sensitivity of CH1 cells relative to SW480 cells ([1]; ratio of IC50 SW480 / CH1) | cytotoxic activity in rat skeletal myoblasts [4] | topoisomerase II inhibition [5] | IC50 [6] [µM] | IC50 [1] [µM] | IC50 [7] [µM] |
| --- | --- | --- | --- | --- | --- | --- | --- | --- | --- | --- |
| CCn1nc(C(=O)O)c(=O)c2cc3c(cc21)OCO3 [cin-H, cinoxacin] |  |  |  |  |  |  |  | > 320 | > 320 | > 320 |
| CCn1cc(C(=O)O)c(=O)c2ccc(C)nc21 [nal-H, nalidixic acid] |  |  |  |  |  |  |  | > 320 | > 320 | > 320 |
| CC1COc2c(N3CCN(C)CC3)c(F)cc3c(=O)c(C(=O)O)cn1c23 (centres unmarked) [oflo-H, ofloxacin, reference compound] |  |  |  |  |  |  | very little topoisomerase II inhibition | > 320 | > 320 | > 320 |
